Consider 1 molecule from ChEMBL document CHEMBL4152210, “Design, synthesis, anti-lung cancer activity, and chemosensitization of tumor-selective MCACs based on ROS-mediated JNK pathway activation and NF-κB pathway inhibition” (Eur J Med Chem, 2018).

Each structure is given as a SMILES string. Calls of active or inactive are those of the source. The calls are words filed in the database; no cut-off is given here.

In one data set the test system is NCI-H460. The data set is described as follows: Cytotoxicity against human H460 cells assessed as reduction in cell viability after 72 hrs by MTT assay. The data set is classed as functional, cell-based. As to conditions: NCI-H460, 72 h. An outline of the steps: (§1)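 Cells in RPMI 1640 with 10% heat-inactivated FBS and penicillin/streptomycin at 37 °C, 5% CO2. Seeded at 4000 per well, adhered overnight, then exposed to graded compound concentrations in triplicate wells for 72 h. MTT (5 mg/mL stock) added for 4 h, dissolved in DMSO, A490 read. IC50 is the concentration reducing viability by 50% versus untreated control.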
Background: Tetrazolium assays rely on reduction of a dye to a coloured formazan, in cell work by metabolically active cells.

The next data set deals with NCI-H1975. The data set is described as follows: Cytotoxicity against human NCI-H1975 cells assessed as reduction in cell viability after 72 hrs by MTT assay. It counts as functional, cell-based. To be noted: NCI-H1975, 72 h. An outline of the steps: as §1
The nature of data set [1]: Selectivity index, ratio of IC50 for human HL7702 cells to IC50 for human NCI-H1975 cells. The data set is classed as toxicity. The method, boiled down: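 Selectivity index taken as the logarithm of the ratio of the HL7702 IC50 to the cancer-line IC50. […] Not calculated when an IC50 was lacking.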
For data set [2], the system named is A549. The data set is described as follows: Induction of apoptosis in human A549 cells assessed as increase in caspase-3 level after 24 hrs by Western blot analysis. It counts as functional, cell-based. (In general: Immunoblotting shows a protein as a band on a membrane.)
Data set [3] deals with Mitogen-activated protein kinase 8/9 (Homo sapiens) (UniProt P45983+P45984). The data set is described as follows: Induction of JNK 1/2 phosphorylatyion in human A549 cells at 10 uM pretreated with 5 mM NAC for 1 hr followed by compound addition and measured after 6 hrs by Western blot analysis. It counts as cell-based. An outline of the steps:
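A549 exposed at 10 µM for varying times, or at various concentrations for 6 h. Inhibition arms pretreated 1 h with SP600125 (10 µM) or NAC (5 mM) before 10 µM for 6 h. Lysates run on 10% SDS-PAGE and transferred to PVDF. p-JNK probed, GAPDH as loading control.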

For data set [4], the target named is T1, NF-kappa-B inhibitor alpha (Homo sapiens) (UniProt P25963).
T1 sequence (whole entry): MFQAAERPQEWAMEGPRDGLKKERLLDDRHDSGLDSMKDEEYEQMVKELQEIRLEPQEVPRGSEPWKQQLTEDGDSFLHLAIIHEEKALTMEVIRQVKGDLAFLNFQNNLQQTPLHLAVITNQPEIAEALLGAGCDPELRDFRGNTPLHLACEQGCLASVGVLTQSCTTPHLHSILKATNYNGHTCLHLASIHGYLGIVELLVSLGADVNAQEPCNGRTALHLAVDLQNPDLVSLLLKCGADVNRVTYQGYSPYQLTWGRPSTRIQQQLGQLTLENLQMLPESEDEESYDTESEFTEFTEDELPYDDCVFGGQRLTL
The experiment in a line: Inhibition of TNF-alpha induced IkappaBalpha degradation in human A549 cells at 10 uM pretreated with 5 mM NAC for 1 hr followed by compound addition and measured after 1 hr by Western blot analysis. It counts as cell-based. The method, boiled down:
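A549 preincubated 1 h at 1, 5 or 10 µM, or with BMS345541 (20 µM), then stimulated with TNFα (1 ng/mL) for 15 min. NAC arm: 5 mM NAC for 1 h, then 10 µM for 1 h. IκBα detected by western blot, GAPDH as loading control.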

For data set [5], the target named is T2, Inhibitor of nuclear factor kappa-B kinase subunit beta (Homo sapiens) (UniProt O14920).
T2 sequence (whole entry): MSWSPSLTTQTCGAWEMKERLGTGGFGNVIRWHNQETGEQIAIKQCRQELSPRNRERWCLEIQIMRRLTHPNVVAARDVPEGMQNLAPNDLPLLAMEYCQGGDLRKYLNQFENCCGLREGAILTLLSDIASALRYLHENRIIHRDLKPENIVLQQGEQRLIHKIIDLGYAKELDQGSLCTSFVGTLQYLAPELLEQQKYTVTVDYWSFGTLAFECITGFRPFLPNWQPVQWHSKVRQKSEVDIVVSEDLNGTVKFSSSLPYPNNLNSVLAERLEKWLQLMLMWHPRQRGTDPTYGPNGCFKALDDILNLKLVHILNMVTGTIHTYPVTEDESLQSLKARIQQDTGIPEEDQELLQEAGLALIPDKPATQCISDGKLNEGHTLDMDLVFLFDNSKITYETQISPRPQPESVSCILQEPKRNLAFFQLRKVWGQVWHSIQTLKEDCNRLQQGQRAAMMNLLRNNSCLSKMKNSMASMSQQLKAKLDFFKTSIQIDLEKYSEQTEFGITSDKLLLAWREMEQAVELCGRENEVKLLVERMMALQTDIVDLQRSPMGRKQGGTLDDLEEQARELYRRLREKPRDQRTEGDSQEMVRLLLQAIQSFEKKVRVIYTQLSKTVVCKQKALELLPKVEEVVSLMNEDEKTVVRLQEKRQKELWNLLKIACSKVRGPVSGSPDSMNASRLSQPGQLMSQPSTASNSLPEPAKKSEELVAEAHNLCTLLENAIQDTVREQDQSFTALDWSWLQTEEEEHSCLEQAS
The data set is described as follows: Inhibition of cisplatin-induced IKK-beta phosphorylation in human A549 cells at 1 to 10 uM preincubated for 1 hr followed by cisplatin addition and measured after 24 hrs by Western blot analysis. The data set is classed as cell-based. The method, boiled down: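 A549 pretreated 1 h at 1, 5 or 10 µM, or with BMS345541 (20 µM), then exposed to cisplatin (20/3 µM) for 24 h. p-IKKβ assessed by western blot.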

Data set [6] concerns A549. The data set is described as follows: Chemosensitization activity in human A549 cells assessed as inhibition of clonogenic growth at 0.5 uM in presence of 0.25 uM cisplatin incubated for 2 days followed by replacement of growth media and measured after 8 days by crystal violet staining-based assay relative to control. The data set is classed as functional. An outline of the steps:
(§2)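 A549 seeded at 1000 cells per well in 6-well plates, exposed to drug alone or combined with cisplatin or 5-Fu over a concentration series. Drug-containing medium replaced after 2 days. After a further 8 days, fixed with 1% methanol/1% formaldehyde and stained with 0.5% crystal violet. Percent inhibition at each concentration calculated relative to control.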

Data set [7] has as its system A549. The data set is described as follows: Chemosensitization activity in human A549 cells assessed as inhibition of clonogenic growth at 0.5 uM in presence of 0.74 uM cisplatin incubated for 2 days followed by replacement of growth media and measured after 8 days by crystal violet staining-based assay relative to control. It counts as functional. An outline of the steps: as §2

The test system of data set [8] is A549. The experiment in a line: Chemosensitization activity in human A549 cells assessed as inhibition of clonogenic growth at 1 uM in presence of 0.74 uM cisplatin incubated for 2 days followed by replacement of growth media and measured after 8 days by crystal violet staining-based assay relative to control. It counts as functional. The method, boiled down:
as §2

The subject of data set [9] is A549. The data set is described as follows: Chemosensitization activity in human A549 cells assessed as inhibition of clonogenic growth at 0.25 uM in presence of 3 uM cisplatin incubated for 2 days followed by replacement of growth media and measured after 8 days by crystal violet staining-based assay relative to control. The data set is classed as functional. An outline of the steps:
as §2

Data set [10] deals with A549. The experiment in a line: Anticlonogenic activity against human A549 cells assessed as inhibition of clonogenic growth at 1 uM incubated for 2 days followed by replacement of growth media and measured after 8 days by crystal violet staining-based assay relative to control. The data set is classed as functional. An outline of the steps: as §2

Chain of Mitogen-activated protein kinase 8/9 (Homo sapiens) (P45983 whole entry, looked up): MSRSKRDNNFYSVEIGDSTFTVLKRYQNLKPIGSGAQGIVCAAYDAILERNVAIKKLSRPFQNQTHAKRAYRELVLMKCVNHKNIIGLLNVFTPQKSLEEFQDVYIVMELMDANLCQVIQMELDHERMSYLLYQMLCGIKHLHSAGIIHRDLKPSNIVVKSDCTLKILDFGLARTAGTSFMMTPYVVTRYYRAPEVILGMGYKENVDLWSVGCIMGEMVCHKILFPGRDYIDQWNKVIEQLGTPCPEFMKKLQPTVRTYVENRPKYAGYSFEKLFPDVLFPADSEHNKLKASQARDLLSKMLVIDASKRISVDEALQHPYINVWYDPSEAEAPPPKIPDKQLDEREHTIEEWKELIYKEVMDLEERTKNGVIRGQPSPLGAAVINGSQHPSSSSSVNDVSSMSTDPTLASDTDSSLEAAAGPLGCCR
Chain of Mitogen-activated protein kinase 8/9 (Homo sapiens) (P45984 whole entry, looked up): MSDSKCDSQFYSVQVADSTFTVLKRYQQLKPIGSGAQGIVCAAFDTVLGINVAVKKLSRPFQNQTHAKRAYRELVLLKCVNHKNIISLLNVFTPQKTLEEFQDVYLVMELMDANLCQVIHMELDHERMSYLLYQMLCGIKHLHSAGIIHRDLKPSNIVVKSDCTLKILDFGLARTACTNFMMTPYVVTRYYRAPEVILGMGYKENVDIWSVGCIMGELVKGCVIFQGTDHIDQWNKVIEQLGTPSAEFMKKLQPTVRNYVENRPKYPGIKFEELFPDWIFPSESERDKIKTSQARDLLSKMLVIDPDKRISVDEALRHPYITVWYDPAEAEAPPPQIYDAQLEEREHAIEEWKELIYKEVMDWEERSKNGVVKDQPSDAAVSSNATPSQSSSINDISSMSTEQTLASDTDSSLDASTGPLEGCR

As a reminder, the IC50 is the point on the concentration scale where inhibition reaches its midpoint. As usually defined, the inhibition is the share of the control response that was lost under treatment. For `COc1cc(/C=C2\CN(C)C/C(=C\c3cc(OC)c(OC)c(OC)c3)C2=O)cc(OC)c1OC`, the IC50 with NCI-H460 and with NCI-H1975 was 1000 nM in each case. In data set [1], the “log(RatioIC50)” value came out at 1.42. Further, the Activity result in the data set with A549 [2] is “Dose-dependent effect”. The result in [3] was inactive. Besides, the inhibition entry in data set [4] is “inactive”. Besides, the inhibition result in data set [5] is “Active”. In addition, the “inhibition (INH)” value amounted to 59% with A549 [6], 82% in the data set with A549 [7], 97% in the data set with A549 [8] and 57% in the data set with A549 [9]. Also, the inhibition at 1 µM in the data set on A549 [10] was 44%.
